In ChEMBL document CHEMBL3259680, “Discovery and Biological Evaluation of Novel Dual EGFR/c-Met Inhibitors” (ACS Med Chem Lett, 2014):
Calls of active or inactive are those of the source. The calls are words filed in the database; no cut-off is given here.

Assays:
MDCK [1] = experiment: Antiinvasive activity in MDCK cells assessed as inhibition of HGF-induced cell motility preincubated at 0.3 uM for 1 hr before HGF treatment measured after 48 hrs by cell scattering assay; type: functional, cell-based; conditions: Canis lupus familiaris
[2] = target: Receptor tyrosine-protein kinase erbB-2 (Homo sapiens) (UniProt P04626); experiment: Inhibition of recombinant ErbB2 (unknown origin) at 1 uM
Summary of the method: (§1)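 Single-point screen at 1 μM on a recombinant panel of 34 clinically relevant kinases; percent inhibition reported.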

[3] = target: Tyrosine-protein kinase receptor UFO (Homo sapiens) (UniProt P30530); experiment: Inhibition of recombinant AXL (unknown origin) at 1 uM; summary of the method: as §1
[4] = Cytotoxicity against human HCC827 cells after 48 hrs by MTT assay; type: functional, cell-based; conditions: HCC827, 48 h
[5] = target: Epidermal growth factor receptor (Homo sapiens, UniProt P00533, L858R); experiment: Inhibition of recombinant EGFR L858R mutant (unknown origin) using poly-GT peptide as substrate after 1 hr by Transcreener assay; type: protein assay
HCC827 = experiment: Induction of apoptosis in human HCC827 cells at 1 uM after 24 hrs using propidium iodide by flow cytometry; type: functional, cell-based
Summary of the method: (§2)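 Apoptosis read by flow cytometry; means ± SD of at least 3 independent experiments; unpaired 2-tailed Student's t test against DMSO-treated cells, p < 0.05.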

[6] = target: T1, Hepatocyte growth factor receptor (Homo sapiens, UniProt P08581); experiment: Inhibition of c-MET phosphorylation in human NCI-H1993 cells at 1 uM after 1 hr by Western blot analysis; type: cell-based
[7] = target: T2, Epidermal growth factor receptor (Homo sapiens, UniProt P00533); experiment: Inhibition of recombinant EGFR (unknown origin) using poly-GT peptide as substrate by Transcreener assay
A549 = experiment: Cytotoxicity against human A549 cells after 48 hrs by MTT assay; type: functional, cell-based; conditions: A549, 48 h
[8] = target: Epithelial discoidin domain-containing receptor 1 (Homo sapiens) (UniProt Q08345); experiment: Inhibition of recombinant DDR1 (unknown origin) at 1 uM; summary of the method: as §1
NCI-H1993 [9] = experiment: Induction of apoptosis in human NCI-H1993 cells at 1 uM after 24 hrs using propidium iodide by flow cytometry; type: functional, cell-based; summary of the method: as §2
[10] = target: T1, Hepatocyte growth factor receptor; experiment: Inhibition of c-MET phosphorylation in human HCC827 cells at 1 uM after 1 hr by Western blot analysis; type: cell-based
NCI-H1975 = experiment: Cytotoxicity against human NCI-H1975 cells after 48 hrs by MTT assay; type: functional, cell-based; conditions: NCI-H1975, 48 h
[11] = Cytotoxicity against mouse NIH/3T3 cells after 48 hrs by MTT assay; type: cell-based; conditions: NIH3T3, 48 h
[12] = target: T1, Hepatocyte growth factor receptor; experiment: Inhibition of recombinant c-MET (unknown origin) using poly-AEKY peptide as substrate after 60 mins by ADPGlo assay
[13] = target: Receptor-type tyrosine-protein kinase FLT3 (Homo sapiens) (UniProt P36888); experiment: Inhibition of recombinant FLT3 (unknown origin) at 1 uM; summary of the method: as §1
NCI-H1993 [14] = experiment: Cytotoxicity against human NCI-H1993 cells after 48 hrs by MTT assay; type: functional, cell-based; conditions: NCI-H1993, 48 h
[15] = target: T2, Epidermal growth factor receptor; experiment: Inhibition of EGFR phosphorylation in human NCI-H1993 cells at 1 uM after 1 hr by Western blot analysis; type: cell-based
[16] = target: T2, Epidermal growth factor receptor; experiment: Competitive inhibition of recombinant EGFR (unknown origin) using poly-GT peptide as substrate by Lineweaver-Burk double reciprocal plot method
Summary of the method: (§3)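 Recombinant enzyme activity (Vmax) measured at varied ATP and inhibitor concentrations; signal shifts (ΔS) plotted as Lineweaver–Burk double reciprocal plot to assess binding mode versus ATP.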

[17] = target: T1, Hepatocyte growth factor receptor; experiment: Inhibition of recombinant c-MET (unknown origin) using poly-AEKY peptide as substrate by ADPGlo assay; conditions: TDE = time-dependent effect
DU-145 = experiment: Antiinvasive activity in human DU145 cells assessed as inhibition of HGF-induced cell motility preincubated for 1 hr before HGF treatment measured after 24 hrs by cell scattering assay; type: functional, cell-based
Insulin receptor = Insulin receptor (Homo sapiens, UniProt P06213); experiment: Inhibition of recombinant INSR (unknown origin) using fluorescent dye-labelled KKSRGDYMTMQIG peptide peptide as substrate after 1 hr by IMAP assay
[18] = target: T2, Epidermal growth factor receptor; experiment: Inhibition of EGFR phosphorylation in human HCC827 cells at 1 uM after 1 hr by Western blot analysis; type: cell-based
[19] = target: Proto-oncogene tyrosine-protein kinase receptor Ret (Homo sapiens) (UniProt P07949); experiment: Inhibition of recombinant RET (unknown origin) at 1 uM; summary of the method: as §1
MDCK [20] = experiment: Cytotoxicity against MDCK cells assessed as cell death at 1 uM after 48 hrs; type: cell-based, Canis lupus familiaris; conditions: dog
[21] = target: Mast/stem cell growth factor receptor Kit (Homo sapiens) (UniProt P10721); experiment: Inhibition of recombinant c-KIT (unknown origin) at 1 uM; summary of the method: as §1
[22] = target: T1, Hepatocyte growth factor receptor; experiment: Competitive inhibition of recombinant c-MET (unknown origin) using poly-AEKY peptide as substrate by Lineweaver-Burk double reciprocal plot method; summary of the method: as §3

Q: With `COc1cc2c(Oc3ccc(NS(=O)(=O)c4cccc(-c5ccsc5)c4)cc3F)ccnc2cc1OCCCN1CCN(C)CC1` as the molecule, how does the Activity (MDCK [1]) read?
A: Active

Q: What about the inhibition [2] of the same molecule?
A: > 70%

Q: And the inhibition [3]?
A: > 70%

Q: And the IC50 [4]?
A: 1940 nM

Q: And the IC50 [5]?
A: 310 nM

Q: What about the Activity (HCC827) of the same molecule?
A: Active

Q: And the inhibition [6]?
A: Active

Q: And the IC50 [7]?
A: 94 nM

Q: What about the IC50 (A549) of the same molecule?
A: 4760 nM

Q: And the inhibition [8]?
A: > 70%

Q: What about the Activity (NCI-H1993 [9]) of the same molecule?
A: inactive

Q: And the inhibition [10]?
A: inactive

Q: What about the IC50 (NCI-H1975) of the same molecule?
A: 2300 nM

Q: What about the IC50 [11] of the same molecule?
A: 2350 nM

Q: And the IC50 [12]?
A: 398 nM

Q: And the inhibition [13]?
A: > 70%

Q: And the IC50 (NCI-H1993 [14])?
A: 1360 nM

Q: And the inhibition [15]?
A: Active

Q: What about the inhibition [16] of the same molecule?
A: Active

Q: What about the inhibition [17] of the same molecule?
A: tde

Q: What about the IC50 (DU-145) of the same molecule?
A: 1100 nM

Q: And the IC50 (Insulin receptor)?
A: 2870 nM

Q: And the inhibition [18]?
A: inactive

Q: And the inhibition [19]?
A: > 70%

Q: And the Activity (MDCK [20])?
A: Toxic

Q: What about the inhibition [21] of the same molecule?
A: > 70%

Q: And the inhibition [22]?
A: Active
